Measured values: ChEMBL document CHEMBL3779898, “3,3'-OH curcumin causes apoptosis in HepG2 cells through ROS-mediated pathway” (Eur J Med Chem, 2016)
Active and inactive are the calls of the source. The calls are words filed in the database; no cut-off is given here.

Legend:
HepG2 [1] = experiment: Cytotoxicity against human HepG2 cells assessed as reduction in cell viability after 48 hrs by MTT assay; assay type: functional, cell-based; settings: HepG2, 48 h
Summary of the method: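 HepG2 seeded at 3×10^3/well, grown 24 h, then exposed to compounds for 48 h. MTT (0.5 mg/mL) added for 4 h, formazan dissolved in DMSO, absorbance read at 570 nm. IC50 = concentration giving 50% loss of viability; mean ± SD of three determinations.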

HepG2 [2] = experiment: Induction of intracellular ROS production in human HepG2 cells assessed as decrease in GSH/GSSG ratio at 50 uM incubated for 6 hrs by glutathione reductase-DTNB recycling assay relative to control; assay type: functional
Summary of the method: (§1)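 HepG2 (5×10^5/well) grown 24 h, treated 6 h, then lysed in ice-cold 10 mM HCl by three freeze–thaw cycles; part of lysate used for protein. Proteins precipitated with 6.5% 5-sulfosalicylic acid; supernatant assayed for total GSH and GSSG by glutathione reductase–DTNB recycling; triplicate.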

HepG2 [3] = experiment: Induction of apoptosis in human HepG2 cells assessed as necrotic cells at 12.5 uM after 24 hrs by Annexin V-FITC/propidium iodide staining based flow cytometry (reference value: 1.6%); assay type: functional
Summary of the method: (§2)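 HepG2 plated at 5×10^5/well, grown 24 h, then treated 24 h; where indicated, 1 h pretreatment with 5 mM GSH or NAC. Cells stained with Annexin V-FITC/PI; 10,000 cells per sample analysed by flow cytometry into early apoptotic, late apoptotic and necrotic quadrants; triplicate.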

HepG2 [4] = experiment: Induction of apoptosis in human HepG2 cells assessed as early apoptotic cells at 12.5 uM after 24 hrs by Annexin V-FITC/propidium iodide staining based flow cytometry (reference value: 2.8%); assay type: functional; summary of the method: as §2
HepG2 [5] = experiment: Induction of apoptosis in human HepG2 cells assessed as early apoptotic cells at 25 uM after 24 hrs by Annexin V-FITC/propidium iodide staining based flow cytometry (reference value: 2.8%); assay type: functional; summary of the method: as §2
HepG2 [6] = experiment: Induction of apoptosis in human HepG2 cells assessed as early apoptotic cells at 50 uM after 24 hrs pretreated with 5 mM N-acetylcysteine for 1 hr by Annexin V-FITC/propidium iodide staining based flow cytometry (reference value: 2.8%); assay type: functional; summary of the method: as §2
HepG2 [7] = experiment: Induction of apoptosis in human HepG2 cells assessed as necrotic cells at 50 uM after 24 hrs pretreated with 5 mM glutathione for 1 hr by Annexin V-FITC/propidium iodide staining based flow cytometry (reference value: 1.6%); assay type: functional; summary of the method: as §2
HepG2 [8] = experiment: Induction of apoptosis in human HepG2 cells assessed as early apoptotic cells at 50 uM after 24 hrs pretreated with 5 mM glutathione for 1 hr by Annexin V-FITC/propidium iodide staining based flow cytometry (reference value: 2.8%); assay type: functional; summary of the method: as §2
HepG2 [9] = experiment: Induction of apoptosis in human HepG2 cells assessed as necrotic cells at 37.5 uM after 24 hrs by Annexin V-FITC/propidium iodide staining based flow cytometry (reference value: 1.6%); assay type: functional; summary of the method: as §2
HepG2 [10] = experiment: Induction of superoxide radical generation production in human HepG2 cells at 50 uM incubated for 6 hrs by DHE staining based flow cytometry; assay type: functional, cell-based
Summary of the method: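 Cells incubated 6 h with 50 μM compound, stained with 3 μM DHE for 30 min at 37 °C in the dark, and analysed by flow cytometry; triplicate.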

HepG2 [11] = experiment: Induction of intracellular ROS production in human HepG2 cells assessed as decrease in GSH/GSSG ratio incubated for 6 hrs by glutathione reductase-DTNB recycling assay; assay type: functional, cell-based; summary of the method: as §1
HepG2 [12] = experiment: Induction of apoptosis in human HepG2 cells assessed as late apoptotic cells at 50 uM after 24 hrs pretreated with 5 mM glutathione for 1 hr by Annexin V-FITC/propidium iodide staining based flow cytometry (reference value: 5.4%); assay type: functional; summary of the method: as §2
HepG2 [13] = experiment: Induction of apoptosis in human HepG2 cells assessed as necrotic cells at 50 uM after 24 hrs pretreated with 5 mM N-acetylcysteine for 1 hr by Annexin V-FITC/propidium iodide staining based flow cytometry (reference value: 1.6%); assay type: functional; summary of the method: as §2
HepG2 [14] = experiment: Induction of intracellular ROS production in human HepG2 cells at 50 uM after 3 to 6 hrs by DCFH-DA staining based flow cytometry in presence of 5mM glutathione; assay type: functional, cell-based
Summary of the method: (§3)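 HepG2 pretreated 1 h with 5 mM GSH or 5 mM NAC, then exposed to 50 μM compound for the indicated time; loaded with 3 μM DCFH-DA for 30 min at 37 °C in the dark, washed with PBS, DCF fluorescence read by flow cytometry (ex 488, em 530 nm).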

HepG2 [15] = experiment: Induction of intracellular ROS production in human HepG2 cells at 50 uM after 3 to 6 hrs by DCFH-DA staining based flow cytometry in presence of 5mM N-acetylcysteine; assay type: functional, cell-based; summary of the method: as §3
HepG2 [16] = experiment: Induction of mitochondrial membrane potential loss in human HepG2 cells at 50 uM after 18 hrs by rhodamine 123 staining based flow cytometry in presence of 5mM N-acetylcysteine; assay type: functional, cell-based
Summary of the method: (§4)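 HepG2 pretreated 1 h with 5 mM GSH or 5 mM NAC, then exposed to 50 μM compound for the indicated time; Rhodamine 123 fluorescence measured by flow cytometry; triplicate.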

HepG2 [17] = experiment: Induction of intracellular ROS production in human HepG2 cells at 50 uM after 6 hrs by DCFH-DA staining based flow cytometry relative to control; assay type: functional
Summary of the method: (§5)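 Cells treated with 50 μM compound for 6 h, with or without 1 h catalase pretreatment; stained with 3 μM DCFH-DA for 30 min at 37 °C in the dark, washed, DCF fluorescence read by flow cytometry (488/530 nm); triplicate.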

HepG2 [18] = experiment: Induction of lipid peroxidation in human HepG2 cells assessed as increase in malondialdehyde formation after 18 hrs; assay type: functional, cell-based
Summary of the method: (§6)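 HepG2 (5×10^5/well) grown 24 h, treated 18 h at 6.25, 25, 37.5 or 50 μM, lysed in ice-cold water by freeze–thaw. Lysate heated 1 h at 95 °C with 0.4% thiobarbituric acid, 0.5% SDS, 9.4% acetic acid (pH 3.5), centrifuged, A532 read. MDA quantified against a tetramethoxypropane standard curve, expressed as pmol/mg protein; triplicate.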

HepG2 [19] = experiment: Induction of apoptosis in human HepG2 cells assessed as necrotic cells at 25 uM after 24 hrs by Annexin V-FITC/propidium iodide staining based flow cytometry (reference value: 1.6%); assay type: functional; summary of the method: as §2
HepG2 [20] = experiment: Induction of apoptosis in human HepG2 cells assessed as late apoptotic cells at 50 uM after 24 hrs by Annexin V-FITC/propidium iodide staining based flow cytometry (reference value: 5.4%); assay type: functional; summary of the method: as §2
HepG2 [21] = experiment: Potency index, ratio of curcumin IC50 to compound IC50 for human HepG2 cells; assay type: functional
Summary of the method: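 Derived from MTT IC50 values in HepG2 after 48 h treatment, means of three determinations.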

HepG2 [22] = experiment: Induction of intracellular ROS production in human HepG2 cells at 50 uM after 6 hrs by DCFH-DA staining based flow cytometry in presence of catalase; assay type: functional, cell-based; summary of the method: as §5
HepG2 [23] = experiment: Cytotoxicity against human HepG2 cells assessed as reduction in cell viability at 50 uM after 48 hrs by MTT assay in presence of 5mM glutathione; assay type: functional, cell-based
Summary of the method: (§7)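 HepG2 cells pretreated 1 h with 5 mM NAC or 5 mM GSH, then exposed to 50 μM test compound; viability measured by MTT (0.5 mg/mL, 4 h, DMSO solubilisation, 570 nm).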

HepG2 [24] = experiment: Induction of apoptosis in human HepG2 cells assessed as late apoptotic cells at 25 uM after 24 hrs by Annexin V-FITC/propidium iodide staining based flow cytometry (reference value: 5.4%); assay type: functional; summary of the method: as §2
HepG2 [25] = experiment: Cytotoxicity against human HepG2 cells assessed as reduction in cell viability at 50 uM after 48 hrs by MTT assay in presence of 5mM N-acetylcysteine; assay type: functional, cell-based; summary of the method: as §7
HepG2 [26] = experiment: Induction of apoptosis in human HepG2 cells assessed as necrotic cells at 50 uM after 24 hrs by Annexin V-FITC/propidium iodide staining based flow cytometry (reference value: 1.6%); assay type: functional; summary of the method: as §2
HepG2 [27] = experiment: Induction of apoptosis in human HepG2 cells assessed as early apoptotic cells at 37.5 uM after 24 hrs by Annexin V-FITC/propidium iodide staining based flow cytometry (reference value: 2.8%); assay type: functional; summary of the method: as §2
HepG2 [28] = experiment: Induction of apoptosis in human HepG2 cells assessed as late apoptotic cells at 37.5 uM after 24 hrs by Annexin V-FITC/propidium iodide staining based flow cytometry (reference value: 5.4%); assay type: functional; summary of the method: as §2
HepG2 [29] = experiment: Cellular uptake in human HepG2 cells at 50 uM after 1 hr; assay type: ADME, cell-based; settings: hepg2, 1 h
Summary of the method: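 HepG2 cells exposed to 50 μM for varying incubation periods; cells lysed, lysate extracted with methanol, and uptake estimated by absorbance of the extract.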

HepG2 [30] = experiment: Induction of apoptosis in human HepG2 cells after 24 hrs by Annexin V-FITC/propidium iodide staining based flow cytometry; assay type: functional, cell-based; summary of the method: as §2
HepG2 [31] = experiment: Induction of apoptosis in human HepG2 cells assessed as early apoptotic cells at 50 uM after 24 hrs by Annexin V-FITC/propidium iodide staining based flow cytometry (reference value: 2.8%); assay type: functional; summary of the method: as §2
Serum = experiment: Stability in RPMI-1640 medium containing 10% fetal calf serum at 25 uM incubated for 20 to 120 mins at 25 degC; assay type: ADME, Bos taurus; settings: cattle
HepG2 [32] = experiment: Induction of apoptosis in human HepG2 cells assessed as late apoptotic cells at 12.5 uM after 24 hrs by Annexin V-FITC/propidium iodide staining based flow cytometry (reference value: 5.4%); assay type: functional; summary of the method: as §2
HepG2 [33] = experiment: Induction of lipid peroxidation in human HepG2 cells assessed as increase in malondialdehyde formation at 50 uM after 18 hrs relative to control; assay type: functional; summary of the method: as §6
HepG2 [34] = experiment: Induction of mitochondrial membrane potential loss in human HepG2 cells at 50 uM after 18 hrs by rhodamine 123 staining based flow cytometry in presence of 5mM glutathione; assay type: functional, cell-based; summary of the method: as §4
HepG2 [35] = experiment: Induction of apoptosis in human HepG2 cells assessed as late apoptotic cells at 50 uM after 24 hrs pretreated with 5 mM N-acetylcysteine for 1 hr by Annexin V-FITC/propidium iodide staining based flow cytometry (reference value: 5.4%); assay type: functional; summary of the method: as §2

O=C(/C=C/c1ccc(C(F)(F)F)cc1)CC(=O)/C=C/c1ccc(C(F)(F)F)cc1
IC50 (HepG2 [1]): > 200 µM

O=C(/C=C/c1cccc(O)c1)CC(=O)/C=C/c1cccc(O)c1
fold change (FC) (HepG2 [2]): 2
Activity (HepG2 [3]): 2.8%
Activity (HepG2 [4]): 2.8%
Activity (HepG2 [5]): 7%
Activity (HepG2 [6]): 2.8%
Activity (HepG2 [7]): 2%
Activity (HepG2 [8]): 3%
Activity (HepG2 [9]): 45%
Activity (HepG2 [10]): inactive
Activity (HepG2 [11]): Dose-dependent effect
Activity (HepG2 [12]): 6.3%
Activity (HepG2 [13]): 2.2%
Activity (HepG2 [14]): inactive
Activity (HepG2 [15]): inactive
Activity (HepG2 [16]): inactive
fold change (FC) (HepG2 [17]): 5
Activity (HepG2 [18]): Dose-dependent effect
Activity (HepG2 [19]): 7%
Activity (HepG2 [20]): 80.2%
IC50 (HepG2 [1]): 15.1 µM
Ratio IC50 (HepG2 [21]): 3.5
Activity (HepG2 [22]): inactive
Activity (HepG2 [23]): inactive
Activity (HepG2 [24]): 12.4%
Activity (HepG2 [25]): inactive
Activity (HepG2 [26]): 7.6%
Activity (HepG2 [27]): 19.1%
Activity (HepG2 [28]): 28.5%
Drug uptake (HepG2 [29]): Active
Activity (HepG2 [30]): Dose-dependent effect
Activity (HepG2 [31]): 1.4%
Stability (Serum): Stable
Activity (HepG2 [32]): 5.7%
fold change (FC) (HepG2 [33]): 1
Activity (HepG2 [34]): inactive
Activity (HepG2 [35]): 6.8%

COc1ccc(/C=C/C(=O)CC(=O)/C=C/c2ccc(OC)cc2)cc1
IC50 (HepG2 [1]): > 200 µM

COc1ccccc1/C=C/C(=O)CC(=O)/C=C/c1ccccc1OC
IC50 (HepG2 [1]): 125 µM

COc1cccc(/C=C/C(=O)CC(=O)/C=C/c2cccc(OC)c2)c1
IC50 (HepG2 [1]): 83.4 µM

O=C(/C=C/c1ccc(O)cc1)CC(=O)/C=C/c1ccc(O)cc1 [BISDEMETHOXYCURCUMIN]
IC50 (HepG2 [1]): 75.5 µM

O=C(/C=C/c1cccc(C(F)(F)F)c1)CC(=O)/C=C/c1cccc(C(F)(F)F)c1
IC50 (HepG2 [1]): > 200 µM
